Measured values: ChEMBL document CHEMBL1671747, “Efficacy and safety of intravenous peramivir for treatment of seasonal influenza virus infection” (Antimicrob Agents Chemother, 2010)
pIC50: −log10 of the molar value. Calls of active or inactive are those of the source. No cut-off for these calls is given here.

Columns and labels:
Homo sapiens [1] = assay: Toxicity in human patient infected with Influenza virus assessed as nasopharyngitis at 600 mg, iv; type: organism-based; details: in vivo
Outline: (§1)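 In this randomized trial, subjects received a single intravenous infusion of peramivir (300 mg or 600 mg) or matching placebo; the median infusion lasted 0.63 h. Subjects were followed at visits on days 1, 2 (optional), 3, 5, 9 and 14. Adverse-event incidences across the 298 treated subjects were compared with placebo using Fisher's exact test.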

Homo sapiens [2] = assay: Toxicity in human patient infected with Influenza virus assessed as occurrence of nausea at 300 mg, iv; type: organism-based; details: in vivo; outline: as §1
Homo sapiens [3] = assay: Toxicity in human patient infected with Influenza virus assessed as increase in alpha1 microglobulin at 600 mg, iv; type: organism-based; details: in vivo
Outline: (§2)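 One IV dose of 300 or 600 mg or placebo was given to adults with influenza. Blood (hematology, biochemistry) and urine (including NAG, β2- and α1-microglobulin, protein) were sampled at baseline, day 3 and day 14 by blinded technicians. Adverse-event incidence versus placebo was compared by Fisher's exact test.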

Homo sapiens [4] = assay: Toxicity in human patient infected with Influenza virus assessed as beta-N-Acetyl-D-glucosaminidase at 300 mg, iv; type: organism-based; details: in vivo; outline: as §2
[5] = test system: unidentified influenza virus; assay: Antiviral activity against Influenza virus infected in human patient assessed as decrease in virus-positive patients at 300 mg, iv on day 9; type: functional
Outline: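 Nasal and throat swabs were taken at baseline and on days 2, 3, 5 and 9, held in 2 ml transport medium, and titrated on MDCK cells in triplicate: 10-fold dilutions, 3 μg/ml trypsin, 1 h adsorption, washes, then 3 days at 37°C. CPE gave TCID50/ml by Spearman-Karber; positive meant ≥1.1 log10 TCID50/ml. Proportions were compared by Mantel-Haenszel test stratified for smoking and baseline score.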

Homo sapiens [6] = assay: Toxicity in human patient infected with Influenza virus assessed as increase in blood phosphate at 600 mg, iv; type: organism-based; details: in vivo; outline: as §2
Influenza A virus [7] = assay: Antiviral activity against Influenza A virus H3N2 infected in human patient assessed as alleviation time of symptoms at 300 mg, iv (reference value: 81 hrs); type: functional
Homo sapiens [8] = assay: Toxicity in human patient infected with Influenza virus assessed as increase in blood bilirubin at 300 mg, iv; type: organism-based; details: in vivo; outline: as §2
Homo sapiens [9] = assay: Toxicity in human patient infected with Influenza virus assessed as diarrhea at 300 mg, iv; type: organism-based; details: in vivo
Outline: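 Adverse events were recorded after one IV dose of 300 or 600 mg or placebo in adults with influenza. Incidence in each peramivir group was compared with placebo by Fisher's exact test.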

Influenza A virus [10] = assay: Antiviral activity against Influenza A virus H1N1 infected in human patient assessed as alleviation time of symptoms at 600 mg, iv (reference value: 81.4 hrs); type: functional
Homo sapiens [11] = assay: Toxicity in human patient infected with Influenza virus assessed as increase in alanine aminotransferase at 300 mg, iv; type: organism-based; details: in vivo; outline: as §2
Homo sapiens [12] = assay: Toxicity in human patient infected with Influenza virus assessed as proteinuria at 600 mg, iv; type: organism-based; details: in vivo
Outline: (§3)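 Subjects received a single intravenous peramivir dose (300 or 600 mg) or placebo, infused over a median of 0.63 h. Urinalysis covered protein, albumin and sediment, among other analytes. Urine was collected at baseline and on days 3 and 14 and tested by blinded technicians. Incidence in the safety population (n = 298 treated) was compared with placebo by Fisher's exact test.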

Influenza A virus [13] = assay: Antiviral activity against Influenza A virus H1N1 infected in human patient assessed as alleviation time of symptoms at 300 mg, iv (reference value: 81.4 hrs); type: functional
Homo sapiens [14] = assay: Toxicity in human patient infected with Influenza virus assessed as increase in blood glucose at 600 mg, iv; type: organism-based; details: in vivo; outline: as §2
Influenza A virus [15] = assay: Antiviral activity against influenza A virus H3N2 infected in MDCK cells assessed as inhibition of neuraminidase activity by fluorimetric assay; type: functional, organism-based
Outline: (§4)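 Viruses were isolated from baseline patient swabs on MDCK cells. Neuraminidase inhibition was measured by a standard fluorometric assay. IC50 came from plotting percent inhibition of neuraminidase activity against inhibitor concentration, reported as mean ± SD of three independent experiments.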

Homo sapiens [16] = assay: Toxicity in human patient infected with Influenza virus assessed as white blood cells-positive urine at 300 mg, iv; type: organism-based; details: in vivo; outline: as §3
Homo sapiens [17] = assay: Toxicity in human patient infected with Influenza virus assessed as urine containing albumine at 300 mg, iv; type: organism-based; details: in vivo; outline: as §3
Homo sapiens [18] = assay: Toxicity in human patient infected with Influenza virus assessed as increase in alpha1 Microglobulin at 300 mg, iv; type: organism-based; details: in vivo; outline: as §2
Homo sapiens [19] = assay: Toxicity in human patient infected with Influenza virus assessed as beta-N-Acetyl-D-glucosaminidase at 600 mg, iv; type: organism-based; details: in vivo; outline: as §2
Homo sapiens [20] = assay: Toxicity in human patient infected with Influenza virus assessed as beta2 microglobulin in urine at 300 mg, iv; type: organism-based; details: in vivo; outline: as §2
Homo sapiens [21] = assay: Toxicity in human patient infected with Influenza virus assessed as nausea at 600 mg, iv; type: organism-based; details: in vivo; outline: as §1
[22] = test system: unidentified influenza virus; assay: Antiviral activity against Influenza virus infected in human patient assessed as reduction in fever at 600 mg, iv after 24 hrs; type: functional, organism-based
Outline: (§5)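 A single IV dose of 300 or 600 mg or placebo was given to adults with seasonal influenza. The outcome was the proportion of subjects with postbaseline normal temperature (<37.0°C). Groups were compared by Mantel-Haenszel test stratified for smoking and baseline composite symptom score.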

Influenza B virus = assay: Antiviral activity against influenza B virus infected in MDCK cells assessed as inhibition of neuraminidase activity by fluorimetric assay; type: functional, organism-based; outline: as §4
Homo sapiens [23] = assay: Toxicity in human patient infected with Influenza virus assessed as decrease in total Protein at 600 mg, iv; type: organism-based; details: in vivo; outline: as §2
Homo sapiens [24] = assay: Toxicity in human patient infected with Influenza virus assessed as nausea at 300 mg, iv; type: organism-based; details: in vivo; outline: as §1
[25] = test system: unidentified influenza virus; assay: Antiviral activity against Influenza virus infected in human patient assessed as reduction in fever at 300 mg, iv after 24 hrs; type: functional, organism-based; outline: as §5
Homo sapiens [26] = assay: Toxicity in human patient infected with Influenza virus assessed as decrease in white blood cell count at 300 mg, iv; type: organism-based; details: in vivo; outline: as §2
Homo sapiens [27] = assay: Toxicity in human patient infected with Influenza virus assessed as lymphocyte morphology abnormal at 300 mg, iv; type: organism-based; details: in vivo
Outline: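 Adults with seasonal influenza received one intravenous infusion of peramivir (300 or 600 mg) or matching placebo; the median infusion lasted 0.63 h. Blood for haematology, including the white-cell differential, was taken at baseline and on days 3 and 14. Tests were run by blinded technicians. Adverse-event incidence in the 298-subject safety population was compared with placebo by Fisher's exact test.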

Homo sapiens [28] = assay: Toxicity in human patient infected with Influenza virus assessed as occurrence of diarrhea at 600 mg, iv; type: organism-based; details: in vivo; outline: as §1
Homo sapiens [29] = assay: Toxicity in human patient infected with Influenza virus assessed as increase in lymphocyte at 600 mg, iv; type: organism-based; details: in vivo; outline: as §2
Homo sapiens [30] = assay: Toxicity in human patient infected with Influenza virus assessed as white blood cells-positive urine at 600 mg, iv; type: organism-based; details: in vivo; outline: as §3
[31] = test system: unidentified influenza virus; assay: Antiviral activity against Influenza virus infected in human patient assessed as resumption time of usual activities at 300 mg, iv; type: functional
Homo sapiens [32] = assay: Toxicity in human patient infected with Influenza virus assessed as decrease in white blood cell count at 600 mg, iv; type: organism-based; details: in vivo; outline: as §2
Plasma = assay: Plasma concentration in human at 600 mg, iv after 18 to 24 hrs; type: ADME, organism-based; details: in vivo
Outline: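 Subjects received a single IV infusion of 300 or 600 mg (mean 5.0 or 10.0 mg/kg; median infusion 0.63 h). Plasma was sampled just before the infusion ended, and on days 2 and 3. Samples were deproteinized and run on C18 LC/MS-MS. Values are medians at end of infusion, 18–24 h and 36–48 h after infusion.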

Homo sapiens [33] = assay: Toxicity in human patient infected with Influenza virus assessed as increase in aspartate aminotransferase at 300 mg, iv; type: organism-based; details: in vivo; outline: as §2

CCC(CC)[C@H](NC(C)=O)[C@@H]1[C@H](O)[C@@H](C(=O)O)C[C@H]1NC(=N)N [PERAMIVIR ANHYDROUS]
Activity (Homo sapiens [1]): Toxic
Activity (Homo sapiens [2]): 3%
Activity (Homo sapiens [3]): Toxic
Activity (Homo sapiens [4]): Toxic
inhibition (INH) [5]: 0%
Activity (Homo sapiens [6]): Toxic
Time (Influenza A virus [7]): 76.1 h
Activity (Homo sapiens [8]): Toxic
Activity (Homo sapiens [9]): Toxic
Time (Influenza A virus [10]): 62.6 h
Activity (Homo sapiens [11]): Toxic
Activity (Homo sapiens [12]): Toxic
Time (Influenza A virus [13]): 52.5 h
Activity (Homo sapiens [14]): Toxic
pIC50 (Influenza A virus [15]): 8.45
Activity (Homo sapiens [16]): Toxic
Activity (Homo sapiens [17]): Toxic
Activity (Homo sapiens [18]): Toxic
Activity (Homo sapiens [19]): Toxic
Activity (Homo sapiens [20]): Toxic
Activity (Homo sapiens [21]): Toxic
Activity [22]: Active
pIC50 (Influenza B virus): 8.52
Activity (Homo sapiens [23]): Toxic
Activity (Homo sapiens [24]): Toxic
Activity [25]: Active
Activity (Homo sapiens [26]): Toxic
Activity (Homo sapiens [27]): Toxic
Activity (Homo sapiens [28]): 15.2%
Activity (Homo sapiens [29]): Toxic
Activity (Homo sapiens [30]): Toxic
Time [31]: 125.6 h
Activity (Homo sapiens [32]): Toxic
Cp (Plasma): 32.8 ng/mL
Activity (Homo sapiens [33]): Toxic
